Legend:
[1] = test system: Influenza A virus; experiment: Antiviral activity against Influenza A virus (A/PR/8/34(H1N1)) infected in MDCK cells assessed as virus-induced cytopathic effect after 3 days by MTS assay; format: functional, organism-based, A/Puerto Rico/8/1934(H1N1)
In short: (§1)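 Multicycle CPE reduction assay in 96-well MDCK cells. Cells got serial compound dilutions together with influenza virus at multiplicity of infection 0.0004 PFU per cell, then 72 h at 35 °C. CPE was read by microscopic scoring and then by MTS cell viability.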

[2] = test system: Influenza A virus; experiment: Antiviral activity against Influenza A virus (A/PR/8/34(H1N1)) infected in MDCK cells assessed as virus-induced cytopathic effect after 3 days by microscopic analysis; format: functional, organism-based, A/Puerto Rico/8/1934(H1N1); in short: as §1
[3] = test system: Influenza A virus; experiment: Antiviral activity against Influenza A virus (A/X-31(H3N2)) infected in MDCK cells assessed as virus-induced cytopathic effect after 3 days by MTS assay; format: functional, organism-based; in short: as §1
[4] = Cytotoxicity against dog MDCK cells assessed as cell viability by MTS assay; format: cell-based, Canis lupus familiaris
[5] = test system: Influenza A virus; experiment: Antiviral activity against Influenza A virus (A/X-31(H3N2)) infected in MDCK cells assessed as virus-induced cytopathic effect after 3 days by microscopic analysis; format: functional, organism-based; conditions: 72 h; in short: as §1
[6] = test system: Influenza B virus; experiment: Antiviral activity against Influenza B virus (B/HK/5/72) infected in MDCK cells assessed as virus-induced cytopathic effect after 3 days by microscopic analysis; format: functional, cell-based; conditions: B/Hong Kong/05/1972, MDCK, 72 h; in short: as §1
[7] = test system: Influenza B virus; experiment: Antiviral activity against Influenza B virus (B/HK/5/72) infected in MDCK cells assessed as virus-induced cytopathic effect after 3 days by MTS assay; format: functional, cell-based; conditions: B/Hong Kong/05/1972, MDCK, 72 h; in short: as §1
[8] = Cytotoxicity against dog MDCK cells assessed as cell morphology alterations by microscopic analysis; format: cell-based, Canis lupus familiaris
In short: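 MDCK cells were exposed to serial compound dilutions and kept 72 h at 35 °C alongside the antiviral plates. MCC is the lowest concentration causing a microscopically detectable change in cell morphology.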

[9] = target: Hemagglutinin (Influenza A virus (strain A/X-31 H3N2), UniProt P03438); experiment: Inhibition of hemagglutininin in Influenza A virus (A/X-31(H3N2)) infected in chicken red blood cells assessed as inhibition of hemolysis preincubated for 1 hr prior to addition of red blood cells measured at pH 5.0 by spectrophotometric analysis; format: cell-based
Sequence of Hemagglutinin (P03438 whole entry): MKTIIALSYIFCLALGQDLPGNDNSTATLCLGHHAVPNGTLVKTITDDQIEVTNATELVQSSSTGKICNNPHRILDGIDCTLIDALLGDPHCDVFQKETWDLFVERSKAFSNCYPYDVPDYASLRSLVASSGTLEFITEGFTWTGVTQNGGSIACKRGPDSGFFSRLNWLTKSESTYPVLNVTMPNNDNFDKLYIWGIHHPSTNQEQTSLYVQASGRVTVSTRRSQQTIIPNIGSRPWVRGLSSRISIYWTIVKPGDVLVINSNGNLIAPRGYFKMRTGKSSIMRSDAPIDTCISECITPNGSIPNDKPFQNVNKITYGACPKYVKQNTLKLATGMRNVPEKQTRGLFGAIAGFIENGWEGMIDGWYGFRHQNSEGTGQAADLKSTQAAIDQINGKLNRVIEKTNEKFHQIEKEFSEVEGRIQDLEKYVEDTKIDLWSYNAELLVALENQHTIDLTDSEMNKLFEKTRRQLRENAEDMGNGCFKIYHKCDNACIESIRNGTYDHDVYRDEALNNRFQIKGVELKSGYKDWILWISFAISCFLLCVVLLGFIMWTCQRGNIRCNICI
In short: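 Influenza A/X-31 (H3N2) stock was preincubated with serial compound dilutions for 1 h at 37 °C. Chicken RBC were added for 10 min at 37 °C, then pelleted and resuspended in buffer holding the same compound level. pH was lowered to 5.0 for 25 min at 37 °C, then neutralised. Intact RBC were spun out and supernatant OD540 read. IC50 came from dose-response.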

[10] = Selectivity index, ratio of cytotoxic concentration for dog MDCK cells to EC50 for Influenza A virus (A/X-31(H3N2)); format: toxicity, cell-based; conditions: read-out: Ratio EC50
[11] = Influenza A virus, A/Puerto Rico/8/1934(H1N1), MDCK, 72 h

| SMILES | EC50 [1, 11] [µM] | EC50 [2, 11] [µM] | EC50 ([3]; Influenza A virus, MDCK, 72 h) [µM] | CC50 [4] [µM] | EC50 [5] [µM] | EC50 [6] [µM] | EC50 [7] [µM] | MCC [8] [µM] | EC50 ([1]; mdck) [µM] | EC50 ([2]; mdck) [µM] | EC50 ([3]; mdck) [µM] | IC50 [9] [µM] | selectivity ratio [10] |
| --- | --- | --- | --- | --- | --- | --- | --- | --- | --- | --- | --- | --- | --- |
| CC(N)C12CC3CC(CC(C3)C1)C2 (stereo not drawn) [RIMANTADINE] | 2.5 | 2.7 | 40 | 218 | 45 | > 500 | > 500 | – | – | – | – | – | – |
| CC(C)(C)C1CCC2(CC1)SCC(=O)N2NC(=O)C12CC3CC(CC(C3)C1)C2 (stereo not drawn) | 53 | > 100 | 34 | > 100 | > 100 | > 100 | > 100 | > 20 | – | – | – | – | – |
| NC12CC3CC(CC(C3)C1)C2 [AMANTADINE] | 75 | 58 | 208 | > 500 | 224 | > 500 | > 500 | > 500 | – | – | – | – | – |
| CCCC1CCC2(CC1)SCC(=O)N2NC(=O)C12CC3CC(CC(C3)C1)C2 (stereo not drawn) | > 100 | > 100 | 44 | > 100 | > 100 | > 100 | > 100 | > 100 | – | – | – | – | – |
| CCCC1CCC2(CC1)SC(C)C(=O)N2NC(=O)C12CC3CC(CC(C3)C1)C2 (stereo not drawn) | > 100 | > 100 | 23 | > 100 | 29 | > 100 | > 100 | > 100 | – | – | – | – | – |
| Cc1nc2sccn2c1C(=O)NN1C(=O)C(C)SC12CCC(C)CC2 (stereo not drawn) | > 100 | > 100 | 9 | > 100 | 6.8 | > 100 | > 100 | > 100 | – | – | – | – | – |
| NC(=O)c1ncn([C@@H]2O[C@H](CO)[C@@H](O)[C@H]2O)n1 [RIBAVIRIN] | – | – | – | > 100 | – | 0.094 | 0.14 | > 20 | 8.4 | 8.9 | 8.5 | – | – |
| CC1SC2(CCC(C(C)(C)C)CC2)N(NC(=O)C23CC4CC(CC(C4)C2)C3)C1=O (stereo not drawn) | > 100 | > 100 | > 100 | > 100 | > 100 | > 100 | > 100 | > 100 | – | – | – | – | – |
| CC1SC2(CCC(c3ccccc3)CC2)N(NC(=O)C23CC4CC(CC(C4)C2)C3)C1=O (stereo not drawn) | > 100 | > 100 | > 100 | 42 | > 100 | > 100 | > 100 | 20 | – | – | – | – | – |
| CC1SC2(CCCCC2)N(NC(=O)C23CC4CC(CC(C4)C2)C3)C1=O (stereo not drawn) | > 100 | > 100 | > 100 | > 100 | > 100 | > 100 | > 100 | > 100 | – | – | – | – | – |
| CCC1CCC2(CC1)SCC(=O)N2NC(=O)C12CC3CC(CC(C3)C1)C2 (stereo not drawn) | > 100 | > 100 | 21 | > 100 | > 100 | > 100 | > 100 | > 100 | – | – | – | – | – |
| CC1CCC2(CC1)SCC(=O)N2NC(=O)C12CC3CC(CC(C3)C1)C2 (stereo not drawn) | > 100 | > 100 | > 100 | > 100 | > 100 | > 100 | > 100 | > 100 | – | – | – | – | – |
| CC1CCC2(CC1)SC(C)C(=O)N2NC(=O)C12CC3CC(CC(C3)C1)C2 (stereo not drawn) | > 100 | > 100 | 1.4 | > 100 | 1.6 | > 100 | > 100 | > 100 | – | – | – | 3.7 | > 67 |
| CCC1CCC2(CC1)SC(C)C(=O)N2NC(=O)C12CC3CC(CC(C3)C1)C2 (stereo not drawn) | > 100 | > 100 | 1.7 | > 100 | 51 | > 100 | > 100 | > 100 | – | – | – | – | – |
| O=C1CSC2(CCC(c3ccccc3)CC2)N1NC(=O)C12CC3CC(CC(C3)C1)C2 (stereo not drawn) | > 100 | > 100 | > 100 | > 100 | > 100 | > 100 | > 100 | > 20 | – | – | – | – | – |
| CC(=O)N[C@H]1[C@H]([C@H](O)[C@H](O)CO)OC(C(=O)O)=C[C@@H]1NC(=N)N [ZANAMIVIR] | 0.48 | 0.44 | 53 | > 100 | 12 | 0.072 | 0.063 | > 100 | – | – | – | – | – |
